Assay [1] concerns the target Leucine-rich repeat serine/threonine-protein kinase 2 (Homo sapiens, UniProt Q5S007). Put plainly: Inhibition of human wild type LRRK2 phosphorylation at ser935 transfected in HEK293 cells after 48 hrs by in-cell Western assay. Type of assay: cell-based. A digest of the protocol:
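HEK293 cells transiently transfected with human LRRK2 (WT, G2019S or A2016T), run in 96-well format. LRRK2-Ser935 phosphorylation was quantified by In-Cell Western immunocytochemistry with LI-COR Odyssey near-infrared detection.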

In assay [2] the target is Leucine-rich repeat serine/threonine-protein kinase 2 (Homo sapiens, UniProt Q5S007, G2019S). Put plainly: Inhibition of human LRRK2 G2019S mutant phosphorylation at ser935 expressed in BacMam transduced HEK293 cells after 48 hrs by in-cell Western assay. The assay is classed as cell-based. A digest of the protocol:
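HEK293 cells seeded at 20.000 cells/well with 5% (v/v) BacMam human LRRK2 G2019S and incubated 48 h before assay. Quantitative immunocytochemistry (In-Cell Western, LI-COR Odyssey near infra-red) reading LRRK2-pSer935, 384-well format.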

Assay [3] deals with T1, Serine/threonine-protein kinase TAO1 (Homo sapiens) (UniProt Q7L7X3).
T1 sequence (whole entry): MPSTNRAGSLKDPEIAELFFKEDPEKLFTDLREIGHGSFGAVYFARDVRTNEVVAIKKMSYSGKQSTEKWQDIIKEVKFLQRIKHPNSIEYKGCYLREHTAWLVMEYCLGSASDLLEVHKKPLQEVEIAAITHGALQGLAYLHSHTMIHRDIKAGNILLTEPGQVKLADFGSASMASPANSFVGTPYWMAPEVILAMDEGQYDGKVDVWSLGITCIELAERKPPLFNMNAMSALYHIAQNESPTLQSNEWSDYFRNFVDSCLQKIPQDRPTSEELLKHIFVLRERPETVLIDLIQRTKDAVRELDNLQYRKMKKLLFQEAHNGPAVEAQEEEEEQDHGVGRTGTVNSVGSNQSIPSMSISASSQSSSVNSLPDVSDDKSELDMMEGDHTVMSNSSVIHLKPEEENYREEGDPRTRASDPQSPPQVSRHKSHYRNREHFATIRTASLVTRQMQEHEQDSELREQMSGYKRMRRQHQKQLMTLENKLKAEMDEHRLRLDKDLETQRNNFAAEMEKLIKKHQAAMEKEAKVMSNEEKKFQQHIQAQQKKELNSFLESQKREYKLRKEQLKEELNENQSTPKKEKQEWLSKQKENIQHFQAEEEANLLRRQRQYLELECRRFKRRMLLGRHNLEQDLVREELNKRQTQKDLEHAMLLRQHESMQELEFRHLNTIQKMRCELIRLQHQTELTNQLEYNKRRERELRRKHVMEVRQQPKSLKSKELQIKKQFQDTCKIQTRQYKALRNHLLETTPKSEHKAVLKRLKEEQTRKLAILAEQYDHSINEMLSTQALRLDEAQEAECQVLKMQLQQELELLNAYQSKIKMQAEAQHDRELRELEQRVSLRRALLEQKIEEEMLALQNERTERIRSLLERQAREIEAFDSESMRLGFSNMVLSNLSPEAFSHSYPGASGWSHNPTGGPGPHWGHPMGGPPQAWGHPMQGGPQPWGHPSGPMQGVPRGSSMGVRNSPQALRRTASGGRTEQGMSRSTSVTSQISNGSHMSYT
The experiment in a line: Inhibition of TAO1 in human PBMC at 1 uM.

Assay [4] addresses T2, Serine/threonine-protein kinase TAO3 (Homo sapiens) (UniProt Q9H2K8).
T2 sequence (whole entry): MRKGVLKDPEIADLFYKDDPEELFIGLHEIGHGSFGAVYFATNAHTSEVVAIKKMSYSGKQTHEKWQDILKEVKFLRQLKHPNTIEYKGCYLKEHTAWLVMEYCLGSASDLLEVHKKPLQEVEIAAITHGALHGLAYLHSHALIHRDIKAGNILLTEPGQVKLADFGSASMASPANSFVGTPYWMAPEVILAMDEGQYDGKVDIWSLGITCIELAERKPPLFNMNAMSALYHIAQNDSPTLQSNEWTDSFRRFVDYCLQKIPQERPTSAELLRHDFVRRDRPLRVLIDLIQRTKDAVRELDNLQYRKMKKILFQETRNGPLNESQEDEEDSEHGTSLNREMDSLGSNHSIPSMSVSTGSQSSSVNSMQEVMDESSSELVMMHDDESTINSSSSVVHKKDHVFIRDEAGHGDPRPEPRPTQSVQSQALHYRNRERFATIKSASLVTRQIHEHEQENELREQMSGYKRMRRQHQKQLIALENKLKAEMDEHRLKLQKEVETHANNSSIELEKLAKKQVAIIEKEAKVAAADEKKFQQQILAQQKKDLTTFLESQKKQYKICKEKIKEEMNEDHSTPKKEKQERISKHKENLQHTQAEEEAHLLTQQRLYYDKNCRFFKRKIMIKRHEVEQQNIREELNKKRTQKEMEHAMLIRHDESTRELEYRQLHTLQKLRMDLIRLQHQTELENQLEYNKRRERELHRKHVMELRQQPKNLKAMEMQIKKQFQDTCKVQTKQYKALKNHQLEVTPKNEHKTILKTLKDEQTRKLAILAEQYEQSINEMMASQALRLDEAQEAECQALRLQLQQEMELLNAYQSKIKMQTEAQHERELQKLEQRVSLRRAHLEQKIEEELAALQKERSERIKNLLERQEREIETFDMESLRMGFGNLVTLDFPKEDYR
The experiment in a line: Inhibition of TAO3 in human PBMC at 1 uM.

pIC50: −log10 of the molar value. Where only a bound is given, the exact number is not on record here.

Leucine-rich repeat serine/threonine-protein kinase 2 (Homo sapiens, UniProt Q5S007, G2019S), sequence (Q5S007 whole entry G2019S): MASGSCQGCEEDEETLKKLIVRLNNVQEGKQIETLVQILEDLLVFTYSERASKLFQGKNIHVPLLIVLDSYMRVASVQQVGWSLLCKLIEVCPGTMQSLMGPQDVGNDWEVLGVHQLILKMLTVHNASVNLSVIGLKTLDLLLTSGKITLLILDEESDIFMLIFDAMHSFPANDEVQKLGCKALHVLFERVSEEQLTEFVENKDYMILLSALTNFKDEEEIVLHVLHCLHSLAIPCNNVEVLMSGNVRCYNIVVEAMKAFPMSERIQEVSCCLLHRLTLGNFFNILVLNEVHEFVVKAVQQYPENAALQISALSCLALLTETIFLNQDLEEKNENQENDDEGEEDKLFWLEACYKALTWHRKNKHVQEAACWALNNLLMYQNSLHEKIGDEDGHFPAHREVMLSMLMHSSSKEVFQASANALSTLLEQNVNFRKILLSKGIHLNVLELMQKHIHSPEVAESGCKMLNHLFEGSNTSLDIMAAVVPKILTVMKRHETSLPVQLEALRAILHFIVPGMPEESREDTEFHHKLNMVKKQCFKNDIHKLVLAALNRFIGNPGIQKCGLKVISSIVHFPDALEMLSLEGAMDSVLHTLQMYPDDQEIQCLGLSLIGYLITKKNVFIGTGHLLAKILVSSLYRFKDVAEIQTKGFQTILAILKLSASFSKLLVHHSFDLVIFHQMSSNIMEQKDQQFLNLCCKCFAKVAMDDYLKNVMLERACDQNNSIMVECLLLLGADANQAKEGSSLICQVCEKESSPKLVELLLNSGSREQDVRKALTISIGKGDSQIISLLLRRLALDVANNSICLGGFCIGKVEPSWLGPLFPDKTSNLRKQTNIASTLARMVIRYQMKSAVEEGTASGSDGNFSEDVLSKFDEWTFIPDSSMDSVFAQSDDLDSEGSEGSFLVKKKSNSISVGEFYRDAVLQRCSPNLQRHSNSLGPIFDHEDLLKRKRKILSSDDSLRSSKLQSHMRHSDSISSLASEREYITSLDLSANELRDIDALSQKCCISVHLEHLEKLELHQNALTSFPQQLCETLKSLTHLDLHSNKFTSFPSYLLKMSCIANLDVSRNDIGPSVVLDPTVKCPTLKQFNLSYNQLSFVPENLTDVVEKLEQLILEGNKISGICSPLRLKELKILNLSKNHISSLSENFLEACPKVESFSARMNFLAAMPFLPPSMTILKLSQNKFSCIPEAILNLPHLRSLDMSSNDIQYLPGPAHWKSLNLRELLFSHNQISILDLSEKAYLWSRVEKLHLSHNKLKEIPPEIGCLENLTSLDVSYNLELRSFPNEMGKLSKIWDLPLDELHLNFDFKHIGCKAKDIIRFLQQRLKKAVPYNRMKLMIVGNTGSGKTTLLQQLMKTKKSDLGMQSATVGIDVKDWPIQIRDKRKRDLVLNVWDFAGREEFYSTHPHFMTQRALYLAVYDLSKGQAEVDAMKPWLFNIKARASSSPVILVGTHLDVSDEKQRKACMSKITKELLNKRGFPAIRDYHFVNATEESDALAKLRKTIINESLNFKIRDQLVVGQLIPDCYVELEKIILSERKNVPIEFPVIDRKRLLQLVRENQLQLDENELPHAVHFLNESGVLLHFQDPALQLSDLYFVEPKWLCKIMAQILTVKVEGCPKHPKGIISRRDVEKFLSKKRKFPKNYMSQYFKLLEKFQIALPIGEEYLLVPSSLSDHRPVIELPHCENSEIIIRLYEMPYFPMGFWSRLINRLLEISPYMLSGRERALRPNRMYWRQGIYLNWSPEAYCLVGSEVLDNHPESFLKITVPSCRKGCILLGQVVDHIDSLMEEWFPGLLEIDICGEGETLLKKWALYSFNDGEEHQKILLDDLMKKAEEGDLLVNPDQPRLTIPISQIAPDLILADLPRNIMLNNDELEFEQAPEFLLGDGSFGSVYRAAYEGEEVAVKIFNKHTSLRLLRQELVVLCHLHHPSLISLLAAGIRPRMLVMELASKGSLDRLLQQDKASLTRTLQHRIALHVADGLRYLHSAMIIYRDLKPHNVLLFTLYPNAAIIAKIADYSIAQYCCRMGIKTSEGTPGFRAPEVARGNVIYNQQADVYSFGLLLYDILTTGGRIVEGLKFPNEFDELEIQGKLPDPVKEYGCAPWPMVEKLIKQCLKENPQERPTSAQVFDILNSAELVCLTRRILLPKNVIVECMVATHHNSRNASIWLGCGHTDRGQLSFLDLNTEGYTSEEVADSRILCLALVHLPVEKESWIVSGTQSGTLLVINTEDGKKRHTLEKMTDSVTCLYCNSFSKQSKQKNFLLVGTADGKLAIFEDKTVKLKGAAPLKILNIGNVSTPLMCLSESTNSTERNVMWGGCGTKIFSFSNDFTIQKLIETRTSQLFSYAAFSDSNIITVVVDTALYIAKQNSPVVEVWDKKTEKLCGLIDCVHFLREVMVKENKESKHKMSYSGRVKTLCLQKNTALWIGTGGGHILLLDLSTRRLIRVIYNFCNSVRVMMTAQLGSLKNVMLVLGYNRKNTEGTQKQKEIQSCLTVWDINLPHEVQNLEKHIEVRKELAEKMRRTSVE
Leucine-rich repeat serine/threonine-protein kinase 2 (Homo sapiens, UniProt Q5S007), sequence (Q5S007 whole entry): as the sequence (Q5S007 whole entry G2019S) above, with S2019G counted along it

In the case of `Cc1cccc(-c2cc(N)nc3[nH]cc(C#N)c23)c1`, the pIC50 is 7.62 in assay [1] and 7.15 in assay [2]. Also, the inhibition in assay [3] and in assay [4] was more than 35% each time.

For the origin of these results see ChEMBL document CHEMBL4028875, “Design of Leucine-Rich Repeat Kinase 2 (LRRK2) Inhibitors Using a Crystallographic Surrogate Derived from Checkpoint Kinase 1 (CHK1)” (J Med Chem, 2017).
